Assay results gathered from unrelated publications.
Protocols differ between the studies behind these lines.
Read-out: enzyme activity
Mode: inhibitor
Rps6ka1: Ribosomal protein S6 kinase alpha-1 (Rps6ka1, Rattus norvegicus, UniProt Q63531)
MARK2: Serine/threonine-protein kinase MARK2 (MARK2, Homo sapiens, UniProt Q7KZI7)
WEE2: Wee1-like protein kinase 2 (WEE2, Homo sapiens, UniProt P0C1S8)
HIPK4: Homeodomain-interacting protein kinase 4 (HIPK4, Homo sapiens, UniProt Q8NE63)

SMILES	target	test	conditions	remaining activity [%]
CC1CS(=O)(=O)CCN1/N=C/c1ccc([N+](=O)[O-])o1 (stereo not shown)	TcPGFS (Trypanosoma cruzi, UniProt Q8I6L9)		200 µM	6
Cc1cnc(NC2CCOCC2)nc1-n1cnc(C(=O)NC(CN)c2cc(F)cc(Cl)c2)c1 (stereo not shown)	Rps6ka1	radiometric	1 µM	53
NS(=O)(=O)c1ccc(CNc2ccnc(Nc3cccc(NC(=O)N4CCCC4)c3)n2)cc1	MARK2	radiometric	1 µM	115
Cc1ccc(C(=O)Nc2ccc(CN3CCN(C)CC3)c(C(F)(F)F)c2)cc1C#Cc1cnc2cccnn12	WEE2		23.5 nM	96
O=C(O)c1ccc2c(c1)nc(Nc1cccc(F)c1)c1ccncc12	HIPK4	radiometric	1 µM	1
CCCOc1ccc(OC)c(F)c1C(=O)c1ccc(C(=O)N[C@@H]2CNC[C@H]2NC(=O)c2ccc3[nH]ncc3c2)cc1	Rps6ka1		0.5 µM	77
O=C(O)c1ccc2c(c1)nc(NCCc1cccc(Cl)c1)c1ncncc12	HIPK4	radiometric	1 µM	53
Brc1cnc(Nc2cccc(CN3CCOCC3)c2)nc1NCCc1c[nH]cn1	MARK2	radiometric	1 µM	5
N#Cc1cccc(Nc2nc3cc(C(=O)O)ccc3c3cncnc23)c1	HIPK4	radiometric	1 µM	35
COc1cc(Cl)c(C(=O)N[C@@H](CN[C@H]2CC[C@@H](N)CC2)Cc2ccc(C#N)cc2)cc1-c1ccc(CN[C@H](C)c2ccc(C)cc2)o1	WEE2		1 µM	89
